Here are results for two compounds from paper PMC3149845 (The Journal of neuroscience : the official journal of the …, 2011).

What is called EC50 is the concentration that produces a half-maximal response.

Entries after “also recorded” stand apart in the source; their conditions may differ. Where two headings read alike, the source gives them in different places. Peptide text beside a SMILES is read from it.

Test [1] has as its target smTas1R2:T40S/S67I/E142D+smTas1R3 (Saimiri sciureus, UniProt A3QP08, E142D/S67I/T40S). As to the kind of experiment: Ca2+ mobilization, mutated squirrel monkey receptor. In kind it is cell-based, squirrel monkey (Saimiri sciureus). Particulars: for calcium response to sweetener: aspartame 10mM, neotame 1mM, sucralose 2 mM, compared with smTas1R2/smTas1R3; for response in dose-response experiment: versus smTas1R2+smTas1R3; for Bottom (B) of sigmoid dose-response fit / Top (T) of sigmoid dose-response fit: ΔF/F normalized to maximum response of hTas1R2/hTas1R3 to neotame. Background: Calcium assays in cells follow changes in intracellular calcium, usually with a dye or a luminescent sensor.

The target in another test is smTas1R2:S67I+smTas1R3 (Saimiri sciureus, UniProt A3QP08, S67I). The description is as above. It is filed as cell-based, squirrel monkey (Saimiri sciureus). Particulars: aspartame 10mM, neotame 1mM, sucralose 2 mM; compared with smTas1R2/smTas1R3.
Sequence of smTas1R2:S67I+smTas1R3 (A3QP08 20-834 S67I): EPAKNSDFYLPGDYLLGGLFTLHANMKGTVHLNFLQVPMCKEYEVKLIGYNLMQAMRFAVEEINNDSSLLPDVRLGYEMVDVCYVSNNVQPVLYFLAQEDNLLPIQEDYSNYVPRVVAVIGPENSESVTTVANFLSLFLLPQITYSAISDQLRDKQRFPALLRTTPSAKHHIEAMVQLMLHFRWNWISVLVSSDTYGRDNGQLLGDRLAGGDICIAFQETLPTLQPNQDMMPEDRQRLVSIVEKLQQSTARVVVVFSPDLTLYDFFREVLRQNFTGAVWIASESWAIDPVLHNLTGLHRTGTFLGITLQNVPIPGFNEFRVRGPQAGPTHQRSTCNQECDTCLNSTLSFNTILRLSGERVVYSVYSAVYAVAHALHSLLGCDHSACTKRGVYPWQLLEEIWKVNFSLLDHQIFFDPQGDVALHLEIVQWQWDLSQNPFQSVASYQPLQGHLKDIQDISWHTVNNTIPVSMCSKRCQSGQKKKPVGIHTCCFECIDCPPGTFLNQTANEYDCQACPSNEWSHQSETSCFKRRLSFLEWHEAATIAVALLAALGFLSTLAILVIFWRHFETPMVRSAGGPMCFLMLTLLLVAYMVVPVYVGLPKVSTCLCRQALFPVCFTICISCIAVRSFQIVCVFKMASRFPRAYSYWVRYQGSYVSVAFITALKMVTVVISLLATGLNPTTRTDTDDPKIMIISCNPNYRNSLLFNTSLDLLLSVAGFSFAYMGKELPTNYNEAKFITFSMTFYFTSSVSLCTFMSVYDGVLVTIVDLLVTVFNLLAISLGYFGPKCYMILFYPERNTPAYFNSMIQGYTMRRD
Another test addresses smTas1R2/smTas1R3 (Saimiri sciureus, UniProt A3QP08). As to the kind of experiment: Ca2+ mobilization, wild type squirrel monkey sweet taste receptor. It is filed as cell-based, squirrel monkey (Saimiri sciureus). Particulars: HEK293E cells with Gα16-gust44.
A further test deals with smTas1R2:T40S+smTas1R3 (Saimiri sciureus, UniProt A3QP08, T40S). As to the kind of experiment: Ca2+ mobilization, mutated squirrel monkey receptor. It is filed as cell-based, squirrel monkey (Saimiri sciureus). To be noted: aspartame 10mM, neotame 1mM, sucralose 2 mM; compared with smTas1R2/smTas1R3.
Sequence of smTas1R2:T40S+smTas1R3 (A3QP08 20-834 T40S): as the sequence (A3QP08 20-834 S67I) above, with T21S, I48S counted along it
Test [2] concerns the target smTas1R2:T40S/S67I+smTas1R3 (Saimiri sciureus, UniProt A3QP08, S67I/T40S). Described as above. It is filed as cell-based, squirrel monkey (Saimiri sciureus). Particulars: aspartame 10mM, neotame 1mM, sucralose 2 mM.
In test [3] the target is smTas1R2:T40S/E142D+smTas1R3 (Saimiri sciureus, UniProt A3QP08, E142D/T40S). The description is as above. To be noted: for response in dose-response experiment: versus smTas1R2+smTas1R3. It is filed as cell-based, squirrel monkey (Saimiri sciureus).
Sequence of smTas1R2:T40S/E142D+smTas1R3 (A3QP08 20-834 T40S/E142D): as the sequence (A3QP08 20-834 S67I) above, with T21S, I48S, E123D counted along it
In test [4] the target is hTas1R2:S40T/V66L/I67S/D142E+hTas1R3 (Homo sapiens, UniProt Q8TE23, D142E/I67S/S40T/V66L). As to the kind of experiment: Ca2+ mobilization, mutated human receptor. In kind it is cell-based. Particulars: aspartame 10mM, neotame 1mM, sucralose 2 mM; compared with hTas1R2/hTas1R3. The essentials: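 HEK293E cells grown at 37°C in Opti-MEM with 5% FBS and seeded at 50,000/well. Cells co-lipofected with Tas1R plasmids and Gα16-gust44 (0.06 μg each per well); medium changed at 20 h, assayed 24 h later. Cells loaded 1 h with Fluo-4 AM in HEPES-buffered HBSS. Tastant added at 30 s; fluorescence (ex 488/em 525 nm) read every 2 s for 150 s more. ΔF/F normalised to human receptor maximal sucralose response; mean ± SEM, three independent experiments.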
Sequence of hTas1R2:S40T/V66L/I67S/D142E+hTas1R3 (Q8TE23 20-839 S40T/V66L/I67S/D142E, one chain of several): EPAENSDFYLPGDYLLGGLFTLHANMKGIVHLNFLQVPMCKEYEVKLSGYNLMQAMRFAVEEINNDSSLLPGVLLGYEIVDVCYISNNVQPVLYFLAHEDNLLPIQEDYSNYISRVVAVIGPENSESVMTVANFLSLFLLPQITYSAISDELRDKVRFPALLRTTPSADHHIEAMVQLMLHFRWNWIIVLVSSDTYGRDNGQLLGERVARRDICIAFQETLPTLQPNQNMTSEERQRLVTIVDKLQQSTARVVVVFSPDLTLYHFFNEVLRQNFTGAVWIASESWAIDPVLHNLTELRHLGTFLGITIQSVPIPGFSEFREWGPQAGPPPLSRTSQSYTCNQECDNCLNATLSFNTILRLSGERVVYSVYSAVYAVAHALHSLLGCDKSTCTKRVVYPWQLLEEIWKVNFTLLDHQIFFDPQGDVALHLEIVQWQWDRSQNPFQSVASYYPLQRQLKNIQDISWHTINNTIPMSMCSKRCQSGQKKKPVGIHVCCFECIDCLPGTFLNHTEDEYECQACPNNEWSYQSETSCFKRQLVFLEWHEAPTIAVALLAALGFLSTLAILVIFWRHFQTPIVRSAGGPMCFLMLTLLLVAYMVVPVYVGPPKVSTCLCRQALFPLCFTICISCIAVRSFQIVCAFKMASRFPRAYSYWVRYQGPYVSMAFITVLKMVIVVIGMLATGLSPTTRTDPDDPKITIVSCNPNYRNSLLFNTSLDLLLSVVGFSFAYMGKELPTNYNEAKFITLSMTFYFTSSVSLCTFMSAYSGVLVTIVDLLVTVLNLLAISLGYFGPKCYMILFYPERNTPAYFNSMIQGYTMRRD

The target in test [5] is T1, hTas1R2:S40T/I67S/D142E+hTas1R3 (Homo sapiens, UniProt Q8TE23, D142E/I67S/S40T).
T1 sequence (Q8TE23 20-839 S40T/I67S/D142E): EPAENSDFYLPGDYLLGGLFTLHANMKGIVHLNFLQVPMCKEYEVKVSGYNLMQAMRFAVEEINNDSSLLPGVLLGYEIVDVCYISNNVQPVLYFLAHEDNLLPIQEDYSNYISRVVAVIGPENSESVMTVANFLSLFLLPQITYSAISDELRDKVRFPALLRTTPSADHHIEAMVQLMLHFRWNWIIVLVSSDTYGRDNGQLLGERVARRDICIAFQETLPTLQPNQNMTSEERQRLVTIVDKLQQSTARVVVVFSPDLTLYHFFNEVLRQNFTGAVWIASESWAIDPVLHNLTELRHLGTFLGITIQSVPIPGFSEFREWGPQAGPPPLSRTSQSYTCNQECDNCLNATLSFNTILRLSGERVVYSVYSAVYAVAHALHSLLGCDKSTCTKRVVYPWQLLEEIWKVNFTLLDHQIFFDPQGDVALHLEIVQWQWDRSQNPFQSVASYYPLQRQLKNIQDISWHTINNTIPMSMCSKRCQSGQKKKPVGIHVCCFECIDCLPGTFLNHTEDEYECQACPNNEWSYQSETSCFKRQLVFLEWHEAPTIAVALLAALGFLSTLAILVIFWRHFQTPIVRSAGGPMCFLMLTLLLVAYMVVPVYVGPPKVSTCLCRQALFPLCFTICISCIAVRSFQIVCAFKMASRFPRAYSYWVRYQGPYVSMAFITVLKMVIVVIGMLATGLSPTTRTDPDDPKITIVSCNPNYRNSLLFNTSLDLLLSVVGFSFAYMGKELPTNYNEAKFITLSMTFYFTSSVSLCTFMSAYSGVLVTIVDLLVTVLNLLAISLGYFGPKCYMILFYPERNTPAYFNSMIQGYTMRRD
T1 sequence (Q7RTX0 21-852 partner): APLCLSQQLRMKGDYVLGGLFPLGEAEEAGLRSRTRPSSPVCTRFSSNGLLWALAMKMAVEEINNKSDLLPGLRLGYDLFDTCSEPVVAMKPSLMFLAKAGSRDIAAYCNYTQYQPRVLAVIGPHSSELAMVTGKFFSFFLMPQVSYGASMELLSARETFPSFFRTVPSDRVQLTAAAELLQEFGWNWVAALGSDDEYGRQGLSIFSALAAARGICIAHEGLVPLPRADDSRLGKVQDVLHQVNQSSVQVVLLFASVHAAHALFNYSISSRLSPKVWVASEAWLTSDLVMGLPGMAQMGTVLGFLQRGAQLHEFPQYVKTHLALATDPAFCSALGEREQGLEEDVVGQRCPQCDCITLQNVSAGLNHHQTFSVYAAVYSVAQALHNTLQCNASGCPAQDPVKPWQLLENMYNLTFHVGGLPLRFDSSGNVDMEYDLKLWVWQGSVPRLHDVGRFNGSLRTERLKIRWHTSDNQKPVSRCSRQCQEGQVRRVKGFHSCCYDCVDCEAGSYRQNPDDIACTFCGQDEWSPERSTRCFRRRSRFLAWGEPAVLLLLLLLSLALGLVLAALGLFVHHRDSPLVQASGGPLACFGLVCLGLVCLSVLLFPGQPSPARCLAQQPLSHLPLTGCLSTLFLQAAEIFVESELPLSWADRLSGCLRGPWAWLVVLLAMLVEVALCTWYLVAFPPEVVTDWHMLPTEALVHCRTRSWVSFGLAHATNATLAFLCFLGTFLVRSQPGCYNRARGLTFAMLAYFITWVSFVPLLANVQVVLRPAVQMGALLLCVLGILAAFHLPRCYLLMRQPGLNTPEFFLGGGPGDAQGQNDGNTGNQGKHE
As to the kind of experiment: Ca2+ mobilization, mutated human receptor. It is filed as cell-based. Particulars: for calcium response to sweetener: aspartame 10mM, neotame 1mM, sucralose 2 mM, compared with hTas1R2/hTas1R3; for response in dose-response experiment: versus hTas1R2+hTas1R3.

The conditions of test [6]: cited from earlier work.
Where [7] appears, read: ΔF/F normalized to maximum response of hTas1R2/hTas1R3 to neotame.
The mark [8] stands for this setting: HEK293E cells with Gα16-gust44, dose-response, calcium mobilization.

Sequence of smTas1R2:T40S/S67I/E142D+smTas1R3 (A3QP08 20-834 T40S/S67I/E142D): as the sequence (A3QP08 20-834 S67I) above, with T21S, E123D counted along it
Sequence of smTas1R2:T40S/S67I+smTas1R3 (A3QP08 20-834 T40S/S67I): as the sequence (A3QP08 20-834 S67I) above, with T21S counted along it
Sequence of smTas1R2/smTas1R3 (A3QP08 20-834): as the sequence (A3QP08 20-834 S67I) above, with I48S counted along it

Take `COC(=O)[C@H](Cc1ccccc1)NC(=O)[C@@H](N)CC(=O)O` [aspartame, L-α-aspartly-L-phenylalanine methyl ester] (H-Asp-Phe-OMe): the EC50 is 1200 µM in [1] and 1400 µM in [3]. Also, the “calcium response to sweetener” value in test [1] is given as “significant responses”; at smTas1R2:S67I+smTas1R3, “not able to recover”; at smTas1R2:T40S+smTas1R3 it was “not able to recover”; in test [2] it was “no response”; in [4], “greatly impaired”; in [5], “greatly impaired responsiveness”. Further, the “response in dose-response experiment” value in test [1] (dose-response) is “good response”; on smTas1R2/smTas1R3, “no response”; in [3] (dose-response), “good response”; in test [5] (dose-response), “no responses”. In addition, the “Bottom (B) of sigmoid dose-response fit” value in [1] is reported as −2.882; in test [3] (setting [7]), −3.314. Besides, the “Top (T) of sigmoid dose-response fit” value is on record as 32.61 in [1] and 42.4 in test [3] (setting [7]). Besides, the “sweet potency relative to sucrose” value in test [6] (ref Meguro et al., 2000) is on record as 200 times.
In the case of `COC(=O)[C@H](Cc1ccccc1)NC(=O)[C@H](CC(=O)O)NCCC(C)(C)C` [neotame], the results for the 50% effective concentration (EC50) in [1] (setting [8]), in test [3] (setting [8]) and in test [5] (setting [8]) were 280 µM, 2100 µM and 12000 µM, respectively. The “calcium response to sweetener” value is given as “significant responses” in test [1]; “not able to recover” at smTas1R2:S67I+smTas1R3; “not able to recover” at smTas1R2:T40S+smTas1R3; “no response” in [2]; “greatly impaired” in test [4]; “greatly impaired responsiveness; also recorded: almost completely abolished” in test [5]. Besides, the “response in dose-response experiment” value in test [1] (dose-response) is given as “good responses”; at smTas1R2/smTas1R3, “no response”; in test [3] (dose-response) it was “good responses”; in test [5] (dose-response) it was “weaker responses”. The “Bottom (B) of sigmoid dose-response fit” value is given as −4.671 in test [1] and −1.486 in test [5] (setting [7]). Further, the “Top (T) of sigmoid dose-response fit” value is reported as 51.73 in test [1], 69.46 in test [3] (setting [7]) and 39.87 in test [5] (setting [7]). Further, the “sweetness relative to aspartame” value in test [6] (ref Garbow et al., 2001) is on record as “about 40 times”.
